Values after ≈ are worked out from the molar mass of the structure shown.
What was measured:
[1] = AUC (0 to 24 hrs) in BALB-nu/nu mouse at 100 mg/kg, po by LC-MS/MS analysis; assay type: ADME, organism-based; parameters: time < 24 hr, dose 100 mg/kg, route oral; details: plasma
Summary of the method: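 Mice received a single oral dose of 100 mg/kg, formulated as a solution in 5% DMSO, 5% Cremophor EL, 15% PEG400, 15% HPCD and 60% water. Plasma exposure was evaluated over 24 h.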

[2] = Permeability of the compound at pH 6.5 by PAMPA; assay type: ADME; details: read-out: permeability
Liver microsome = assay: Clearance in human liver microsomes at 5 uM by LC-MS/MS analysis; assay type: ADME
[3] = Solubility of the compound in fasted state simulated intestinal fluid measured after overnight incubation by UV-HPLC analysis; assay type: ADME
[4] = molecular target: RAF proto-oncogene serine/threonine-protein kinase (Homo sapiens, UniProt P04049); assay: Inhibition of C-Raf (unknown origin) assessed as phosphorylation of MEK1 after 45 mins by TR-FRET assay
Chain of RAF proto-oncogene serine/threonine-protein kinase (P04049 whole entry): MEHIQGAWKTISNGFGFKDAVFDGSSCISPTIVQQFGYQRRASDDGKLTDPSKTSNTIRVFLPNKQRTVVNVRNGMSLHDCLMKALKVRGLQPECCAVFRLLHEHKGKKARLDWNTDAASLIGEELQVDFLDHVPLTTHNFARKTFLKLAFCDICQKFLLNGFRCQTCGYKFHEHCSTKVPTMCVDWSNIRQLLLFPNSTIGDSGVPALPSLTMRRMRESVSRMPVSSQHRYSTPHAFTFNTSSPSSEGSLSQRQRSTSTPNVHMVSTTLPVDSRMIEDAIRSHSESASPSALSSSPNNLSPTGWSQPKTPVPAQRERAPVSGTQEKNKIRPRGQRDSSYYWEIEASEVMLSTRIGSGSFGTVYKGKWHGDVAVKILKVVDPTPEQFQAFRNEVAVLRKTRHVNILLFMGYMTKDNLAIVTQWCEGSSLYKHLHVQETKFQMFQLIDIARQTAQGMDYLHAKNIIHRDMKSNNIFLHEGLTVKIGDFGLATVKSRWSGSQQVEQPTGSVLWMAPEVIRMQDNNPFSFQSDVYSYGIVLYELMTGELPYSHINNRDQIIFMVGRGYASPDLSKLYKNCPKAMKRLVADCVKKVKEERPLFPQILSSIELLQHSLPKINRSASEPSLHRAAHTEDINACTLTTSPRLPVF

[5] = molecular target: Dual specificity mitogen-activated protein kinase kinase 1 (Homo sapiens, UniProt Q02750); assay: Inhibition of MEK1 (unknown origin) assessed as phosphorylation of Erk2 preincubated for 30 mins followed by FAM-Erktide addition measured after 60 mins by IMAP fluorescence polarization assay
Chain of Dual specificity mitogen-activated protein kinase kinase 1 (Q02750 whole entry): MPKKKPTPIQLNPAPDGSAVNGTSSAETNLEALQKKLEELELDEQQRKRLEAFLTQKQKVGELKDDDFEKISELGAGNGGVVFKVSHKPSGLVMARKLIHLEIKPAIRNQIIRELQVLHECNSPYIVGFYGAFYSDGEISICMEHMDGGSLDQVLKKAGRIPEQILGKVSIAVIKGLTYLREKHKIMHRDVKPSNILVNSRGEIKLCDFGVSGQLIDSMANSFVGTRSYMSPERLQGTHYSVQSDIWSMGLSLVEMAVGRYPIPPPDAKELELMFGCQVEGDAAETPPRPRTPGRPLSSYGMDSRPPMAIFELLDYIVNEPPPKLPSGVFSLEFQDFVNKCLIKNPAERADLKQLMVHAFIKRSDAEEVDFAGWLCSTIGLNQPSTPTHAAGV

HCT-116 [6] = assay: Antiproliferative activity against human HCT116 cells assessed as cell viability after 96 hrs by cell counting kit-8 assay; assay type: functional, cell-based; details: HCT-116, 96 h
[7] = AUC (0 to 24 hrs) in BALB-nu/nu mouse at 50 mg/kg, po by LC-MS/MS analysis; assay type: ADME, organism-based; parameters: time < 24 hr, dose 50 mg/kg, route oral; details: plasma
Mus musculus = assay: Toxicity in BALB nu/nu mouse xenografted with human HCT116 cells assessed as body weight change at 0.3 mg/kg to 30 mg/kg, po qd for 11 days measured twice per week; assay type: organism-based, HCT-116; details: in vivo, 264 h
HCT-116 [8] = assay: Antitumor activity against human HCT116 cells xenografted in BALB-nu/nu mouse assessed as tumor growth inhibition at 30 mg/kg, po qd for 11 days measured twice per week relative to control; assay type: functional; details: HCT-116, 264 h, read-out: TGI
Summary of the method: (§1)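 HCT116 cells implanted subcutaneously in right flank of BALB-nu/nu mice; tumours allowed to establish before dosing. Sodium salt given orally once daily for 11 days (day 0 to day 10). Tumour size measured twice weekly; mean SD, n = 4.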

[9] = Oral bioavailability in cynomolgus monkey at 5 mg/kg by LC-MS/MS analysis; assay type: ADME, organism-based, Macaca fascicularis; details: in vivo
Summary of the method: (§2)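 Sodium salt dosed intravenously and orally in mouse (10/20 mg/kg), rat (5.0/10 mg/kg) and monkey (2.5/5.0 mg/kg iv/po), vehicle 5% DMSO/5% Cremophor EL/15% PEG400/15% HPCD/60% water. AUC_inf from oral dosing, t1/2 from iv dosing, clearance and oral bioavailability from paired iv/po data.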

HCT-116 [10] = assay: Antitumor activity against human HCT116 cells xenografted in BALB-nu/nu mouse administered orally qd for 11 days; assay type: functional; details: HCT-116, po, 264 h; summary of the method: as §1
[11] = Oral bioavailability in rat at 10 mg/kg by LC-MS/MS analysis; assay type: ADME, organism-based; details: in vivo; summary of the method: as §2
[12] = Oral bioavailability in BALB-nu/nu mouse at 20 mg/kg by LC-MS/MS analysis; assay type: ADME, organism-based; details: in vivo; summary of the method: as §2
[13] = Clearance in rat at 5 mg/kg, iv and 10 mg/kg, po by LC-MS/MS analysis; assay type: ADME, organism-based; details: in vivo; summary of the method: as §2
[14] = Clearance in cynomolgus monkey at 2.5 mg/kg, iv and 5 mg/kg, po by LC-MS/MS analysis; assay type: ADME, organism-based, Macaca fascicularis; details: in vivo; summary of the method: as §2
[15] = Clearance in BALB-nu/nu mouse at 10 mg/kg, iv and 20 mg/kg, po by LC-MS/MS analysis; assay type: ADME, organism-based; details: in vivo; summary of the method: as §2
[16] = Half life in rat at 5 mg/kg, iv by LC-MS/MS analysis; assay type: ADME, organism-based; parameters: dose 5 mg/kg, route intravenous; details: in vivo; summary of the method: as §2
[17] = Half life in BALB-nu/nu mouse at 10 mg/kg, iv by LC-MS/MS analysis; assay type: ADME, organism-based; parameters: dose 10 mg/kg, route intravenous; details: in vivo; summary of the method: as §2
[18] = AUC (infinity) in cynomolgus monkey at 5 mg/kg, po by LC-MS/MS analysis; assay type: ADME, organism-based, Macaca fascicularis; parameters: dose 5 mg/kg, route oral, time infinity; details: plasma; summary of the method: as §2
[19] = AUC (infinity) in rat at 10 mg/kg, po by LC-MS/MS analysis; assay type: ADME, organism-based; parameters: time infinity, dose 10 mg/kg, route oral; details: plasma; summary of the method: as §2
[20] = AUC (infinity) in BALB-nu/nu mouse at 20 mg/kg, po by LC-MS/MS analysis; assay type: ADME, organism-based; parameters: time infinity, dose 20 mg/kg, route oral; details: plasma; summary of the method: as §2
[21] = Half life in cynomolgus monkey at 2.5 mg/kg, iv by LC-MS/MS analysis; details: in vivo
hERG (KCNH2) = hERG (KCNH2) (Homo sapiens, UniProt Q12809); assay: Inhibition of human ERG expressed in CHO cells at 10 uM by patch clamp assay relative to control; assay type: cell-based; details: CHO cells expressing human ERG
Chain of hERG (KCNH2) (Q12809 whole entry): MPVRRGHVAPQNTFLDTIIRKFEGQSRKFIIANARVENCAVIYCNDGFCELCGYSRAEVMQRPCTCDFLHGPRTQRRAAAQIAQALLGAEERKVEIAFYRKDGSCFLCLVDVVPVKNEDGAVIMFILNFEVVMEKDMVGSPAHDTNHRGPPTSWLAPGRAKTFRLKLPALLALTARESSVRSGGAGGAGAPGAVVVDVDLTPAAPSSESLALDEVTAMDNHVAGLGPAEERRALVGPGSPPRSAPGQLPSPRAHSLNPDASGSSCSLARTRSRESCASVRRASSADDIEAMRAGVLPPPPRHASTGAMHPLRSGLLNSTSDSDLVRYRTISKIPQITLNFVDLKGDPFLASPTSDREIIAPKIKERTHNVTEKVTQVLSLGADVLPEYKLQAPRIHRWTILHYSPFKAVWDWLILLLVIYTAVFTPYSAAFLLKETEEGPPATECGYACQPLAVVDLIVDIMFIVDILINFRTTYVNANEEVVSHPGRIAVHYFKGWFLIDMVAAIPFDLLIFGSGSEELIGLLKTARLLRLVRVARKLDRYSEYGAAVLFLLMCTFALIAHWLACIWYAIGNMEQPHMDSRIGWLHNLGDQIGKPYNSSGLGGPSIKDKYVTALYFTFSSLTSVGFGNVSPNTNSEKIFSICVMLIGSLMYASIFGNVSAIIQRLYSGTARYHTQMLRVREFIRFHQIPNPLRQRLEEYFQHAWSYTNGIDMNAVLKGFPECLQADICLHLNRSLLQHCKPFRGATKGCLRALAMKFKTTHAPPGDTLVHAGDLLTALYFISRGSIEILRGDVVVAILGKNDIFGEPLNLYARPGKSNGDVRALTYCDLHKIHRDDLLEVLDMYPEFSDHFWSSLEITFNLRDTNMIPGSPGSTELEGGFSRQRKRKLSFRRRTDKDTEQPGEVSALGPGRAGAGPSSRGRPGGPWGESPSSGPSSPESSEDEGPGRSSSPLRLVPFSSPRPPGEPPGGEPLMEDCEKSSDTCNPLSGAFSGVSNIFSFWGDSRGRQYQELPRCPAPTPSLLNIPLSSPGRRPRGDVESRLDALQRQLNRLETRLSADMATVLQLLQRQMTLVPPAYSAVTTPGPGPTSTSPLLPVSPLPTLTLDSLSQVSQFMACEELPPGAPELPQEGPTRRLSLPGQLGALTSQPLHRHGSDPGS

[22] = Oral bioavailability in mouse; assay type: ADME, organism-based; details: in vivo
Summary of the method: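 Mice received the sodium salt at 10 mg/kg iv and 20 mg/kg po, in a vehicle of 5% DMSO/5% Cremophor EL/15% PEG400/15% HPCD/60% water. Bioavailability was derived from the iv and po exposure.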

SMILES | AUC(0-t) at 24 h [1] [µM·h] | Papp [2] [×10⁻⁶ cm/s] | CLH (Liver microsome) [µL/min/mg] | solubility [3] [µg/mL] | IC50 [4] [µM] | IC50 [5] [µM] | IC50 (HCT-116 [6]) [µM] | other results
CNS(=O)(=O)Nc1cccc(Cc2c(C)c3ccc(Oc4ncccn4)cc3oc2=O)c1 | 223 | 6 | 20 | 29 (≈ 64.1 µM) | > 10 | 0.81 | 0.19 | 
CNS(=O)(=O)[N-]c1cccc(Cc2c(C)c3ccc(Oc4nccs4)cc3oc2=O)c1F.[Na+] | 366 |  |  |  |  |  |  | 
CNS(=O)(=O)Nc1cccc(Cc2c(C)c3ccc(Oc4nccs4)cc3oc2=O)c1F |  | 3 | 9 | 15 (≈ 31.5 µM) | 0.063 | 0.026 | 0.011 | 
CNS(=O)(=O)Nc1cccc(Cc2c(C)c3ccc(Oc4ncccn4)cc3oc2=O)c1C |  |  |  | < 4 | 3.6 | 4.2 | 0.33 | 
Cc1c(Cc2cccc([N-]S(N)(=O)=O)c2F)c(=O)oc2cc(OC(=O)N(C)C)ccc12.[Na+] |  |  |  |  |  |  |  | AUC(0-t) at 24 h [7]: 40 µM·h
CN(C)C(=O)Oc1ccc2c(CF)c(Cc3cccc(NS(N)(=O)=O)c3)c(=O)oc2c1 | 84 | 4 | 7 | 14 (≈ 31.1 µM) | 0.22 | 0.06 | 0.2 | 
Cc1c(Cc2cccc(NS(N)(=O)=O)c2)c(=O)oc2c(F)c(OC(=O)N(C)C)ccc12 |  |  |  |  | 0.12 | 0.24 | 0.14 | 
Cc1c(Cc2cccc(NS(N)(=O)=O)c2F)c(=O)oc2cc(OC(=O)N(C)C)ccc12 |  | 6 | 6 | 273 (≈ 607 µM) | 0.013 | 0.053 | 0.018 | 
C#Cc1cc2c(C)c(Cc3cccc(NS(=O)(=O)NC)c3)c(=O)oc2cc1OC(=O)N(C)C |  |  |  | 21 (≈ 44.7 µM) | 0.07 | 0.1 | 0.14 | 
CNS(=O)(=O)[N-]c1cccc(Cc2c(C)c3ccc(OC(=O)N(C)C)cc3oc2=O)c1.[Na+] | 78 |  |  |  |  |  |  | 
CNS(=O)(=O)Nc1cccc(Cc2c(C)c3ccc(OC(=O)N(C)C)cc3oc2=O)c1 |  | 6 | 20 | 32 (≈ 71.8 µM) | 0.3 | 0.11 | 0.024 | 
CNS(=O)(=O)[N-]c1cccc(Cc2c(C)c3ccc(Oc4ncccn4)cc3oc2=O)c1F.[Na+] |  |  |  |  |  |  |  | Activity (Mus musculus): Non-toxic; inhibition in vivo at 30 mg/kg (HCT-116 [8]): 119%; bioavailability [9]: 59%; ED50 (HCT-116 [10]): 1.4 mg/kg; bioavailability [11]: 84%; bioavailability [12]: 75%; clearance [13]: 6.6 mL/min/kg; clearance [14]: 0.9 mL/min/kg; clearance [15]: 6.8 mL/min/kg; half-life [16]: 1.3 h; half-life [17]: 4.8 h; AUC(0-inf) [18]: 108 µM·h; AUC(0-inf) [19]: 43 µM·h; AUC(0-inf) [20]: 75 µM·h; half-life [21]: 2.9 h
CNS(=O)(=O)Nc1cccc(Cc2c(C)c3cc(C#N)c(OC(=O)N(C)C)cc3oc2=O)c1 | 39 |  | 15 | 40 (≈ 85 µM) | 0.055 | 0.085 | 0.024 | 
CNS(=O)(=O)Nc1cccc(Cc2c(C)c3cc(F)c(OC(=O)N(C)C)cc3oc2=O)c1 | 99 | 5 | 13 | 55 (≈ 119 µM) |  | 0.064 | 0.022 | 
CNS(=O)(=O)[N-]c1cccc(Cc2c(C)c3ccc(OC(=O)N(C)C)cc3oc2=O)c1F.[Na+] | 70 |  |  |  |  |  |  | 
CNS(=O)(=O)Nc1cccc(Cc2c(C)c3cc(I)c(OC(=O)N(C)C)cc3oc2=O)c1 | 16 |  | 33 | 8 (≈ 14 µM) | 0.025 | 0.005 | 0.008 | 
CNS(=O)(=O)Nc1cccc(Cc2c(C)c3ccc(Oc4ncccn4)cc3oc2=O)c1F | 425 | 6 | 7 | 13 (≈ 27.6 µM) | 0.023 | 0.097 | 0.017 | inhibition at 10 µM (hERG (KCNH2)): 25%
Cc1c(Cc2cccc(NS(N)(=O)=O)c2)c(=O)oc2cc(OC(=O)N(C)C)ccc12 |  | 6 | 6 | 32 (≈ 74.2 µM) | 0.53 | 0.23 | 0.095 | bioavailability [22]: 62%
Cc1c(Cc2cc(NS(N)(=O)=O)ccc2F)c(=O)oc2cc(OC(=O)N(C)C)ccc12 | 176 | 5 | 6 | 9 (≈ 20 µM) | 0.83 | 0.94 | 0.95 | 
CNS(=O)(=O)Nc1cccc(Cc2c(C)c3ccc(OC(=O)N(C)C)cc3oc2=O)c1F |  | 5 | 13 | 81 (≈ 175 µM) | 0.008 | 0.038 | 0.009 | 
Cc1c(Cc2cccc([N-]S(N)(=O)=O)c2)c(=O)oc2cc(OC(=O)N(C)C)ccc12.[Na+] | 104 |  |  |  |  |  |  | 
Cc1c(Cc2ccc(F)c(NS(N)(=O)=O)c2)c(=O)oc2cc(OC(=O)N(C)C)ccc12 |  | 6 | 6 | 37 (≈ 82.3 µM) | 1.1 | 0.044 | 0.61 | 
CNS(=O)(=O)Nc1cccc(Cc2c(CF)c3ccc(OC(=O)N(C)C)cc3oc2=O)c1 | 86 | 4 | 22 | 72 (≈ 155 µM) | 0.12 | 0.066 | 0.03 | 
CNS(=O)(=O)Nc1cccc(Cc2c(C)c3cc(C)c(OC(=O)N(C)C)cc3oc2=O)c1 | 18 |  | 17 | 11 (≈ 23.9 µM) | 0.078 | 0.029 | 0.022 | 
Cc1c(Cc2cccc(NS(N)(=O)=O)c2)c(=O)oc2cc(OC(=O)N(C)C)c(F)cc12 |  | 5 | 6 | 114 (≈ 254 µM) | 0.18 | 0.11 | 0.087 | AUC(0-t) at 24 h [7]: 61 µM·h
CNS(=O)(=O)[N-]c1cccc(Cc2c(C)c3ccc(Oc4nccs4)cc3oc2=O)c1.[Na+] | 190 |  |  |  |  |  |  | 
CNS(=O)(=O)Nc1ccc(F)c(Cc2c(C)c3ccc(OC(=O)N(C)C)cc3oc2=O)c1 | 75 | 5 | 22 | 51 (≈ 110 µM) | 2.4 | 2.9 | 0.55 | 
CNS(=O)(=O)Nc1cccc(Cc2c(C)c3ccc(Oc4nccs4)cc3oc2=O)c1 |  | 2 | 24 | 9 (≈ 19.7 µM) | 1.5 | 0.059 | 0.16 | 
